# Screens from PubChem BioAssay.
# In the library only some 1.9% were active in any assay of this set; here they are far more common.
# Runt-SMMHC FRET – blocks binding of human RUNX1 Runt domain to CBFb-SMMHC; Cerulean-Runt/Venus-CBFb-SMMHC FRET ratio 530/480, 1 h; AID 1434; 0.74% of 220,000 active; inhibition, % at 20 µM;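 active = mean inhibition across duplicate retests at 20 µM reaching about 50%, limit read from the data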;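 also: 0% = DMSO wells and 100% = wells with excess untagged CBFb-SMMHC; inhibitors lower the FRET ratio by blocking Runt binding to CBFb-SMMHC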
# RanGTP-Impb inh – inhibitors of RanGTP-importin-beta interaction, primary screen, biochemical, FRET, CFP-Ran, YFP-importin-beta, homogeneous; cell-free CFP-Ran/YFP-importin-beta FRET ratio; inhibition, % (test concentration not listed); 1.1% of 300,000 active;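 active = more than half of the replicate wells show a fall in the fluorescence ratio signal beyond about 16%, limit read from the data, passing the limit was not always enough; inconclusive = exactly half of the replicate wells pass the set limit; inactive = fewer than half of replicates pass the limit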;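 also: 0% = DMSO wells and 100% = Ran loaded with GDP instead of GTP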
# Runt-CBFb FRET – blocks binding of human RUNX1 Runt domain to CBFb; Cerulean-Runt/Venus-CBFb FRET ratio 530/480, 1 h; inhibition, % at 20 µM; 0.46% of 220,000 active; AID 1496;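 active = inhibition over about 50% at 20 µM in the single-dose screen, limit read from the data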;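 also: 0% = DMSO wells and 100% = excess unlabeled CBFb competitor control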
#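 Measured by: fluorescence energy transfer, 422 nm excitation, 530/480 nm emission; Assay system: Cerulean-Runt domain; Medium: Tris pH 7.5 buffer with BSA; Measure: loss of energy transfer signal; Controls: 5 µM unlabeled CBFb as full-inhibition high control; Incubation: protein complex preformed 1 h, compound exposure 1 h, room temperature, dark.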
# CaV13 ICDI inh – Primary screen for inhibitors of IQ motif and Ca2+-dependent inactivation inhibitor domain binding in CACNA1D, Förster resonance energy transfer in living cells, …; HEK cells, CFP/YFP FRET ICDI-IQ, plate reader, 10 min; percent FRET-ratio fall versus neutral wells; inhibition, % at 12.3 µM; 0.098% of 340,000 active; AID 743397;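 active = mean replicate inhibition of at least 30% and at least 1% of replicates passing that level; inconclusive = only one of the two criteria is met; inactive = neither criterion is met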;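 also: 0% = median of the neutral control wells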
# LANA-H2B inh – blocks KSHV LANA binding to histone H2A/H2B; inhibition, % (test concentration not listed); 0.6% of 320,000 active; cell-free LANA-H2A/H2B peptide, fluorescence polarization; Q9QR71; AID 2629; in the data active = inhibition mostly above about 10%, no sharp cut-off; inactive = mostly below about 6.7%
# Target sequence (Q9QR71 whole entry, looked up): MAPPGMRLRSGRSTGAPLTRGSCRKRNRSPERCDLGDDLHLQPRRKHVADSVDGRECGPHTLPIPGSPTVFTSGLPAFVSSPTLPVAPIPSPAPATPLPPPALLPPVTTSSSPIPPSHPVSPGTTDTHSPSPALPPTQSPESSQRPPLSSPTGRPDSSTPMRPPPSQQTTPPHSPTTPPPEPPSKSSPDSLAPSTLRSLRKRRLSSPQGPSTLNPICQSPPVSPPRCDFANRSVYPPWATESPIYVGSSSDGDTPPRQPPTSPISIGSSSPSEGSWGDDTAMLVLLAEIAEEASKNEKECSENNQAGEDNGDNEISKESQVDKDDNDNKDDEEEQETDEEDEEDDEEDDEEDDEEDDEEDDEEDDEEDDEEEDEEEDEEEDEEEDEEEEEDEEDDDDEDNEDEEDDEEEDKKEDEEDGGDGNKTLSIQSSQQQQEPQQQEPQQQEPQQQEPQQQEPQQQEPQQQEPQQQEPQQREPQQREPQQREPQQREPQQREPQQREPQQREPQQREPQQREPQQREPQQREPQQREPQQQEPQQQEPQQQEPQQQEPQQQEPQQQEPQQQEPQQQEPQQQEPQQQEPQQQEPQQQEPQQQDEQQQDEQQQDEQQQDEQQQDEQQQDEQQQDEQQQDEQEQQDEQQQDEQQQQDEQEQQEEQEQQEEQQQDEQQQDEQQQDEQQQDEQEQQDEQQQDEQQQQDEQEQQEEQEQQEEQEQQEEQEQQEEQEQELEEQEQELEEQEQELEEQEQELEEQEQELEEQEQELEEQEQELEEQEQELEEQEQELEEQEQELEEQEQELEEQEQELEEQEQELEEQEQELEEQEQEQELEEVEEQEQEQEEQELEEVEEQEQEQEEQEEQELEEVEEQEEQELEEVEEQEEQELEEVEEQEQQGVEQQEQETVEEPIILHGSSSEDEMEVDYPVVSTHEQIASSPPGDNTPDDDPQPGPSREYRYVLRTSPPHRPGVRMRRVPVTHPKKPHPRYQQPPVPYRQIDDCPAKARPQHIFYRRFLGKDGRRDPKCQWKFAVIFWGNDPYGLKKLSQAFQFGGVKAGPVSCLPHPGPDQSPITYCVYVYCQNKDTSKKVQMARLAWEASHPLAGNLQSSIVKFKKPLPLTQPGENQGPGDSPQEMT
# HDAC3 inhib – human HDAC3 inhibition | O15379 | recombinant HDAC3, fluorogenic peptide/trypsin coupled, fluorescence | inhibition, % at 8.3 µM | 0.15% of 320,000 active | AID 2718; in the data active = inhibition above about 26%, passing the limit was not always enough; inconclusive = no clear call, values can overlap the other calls
# Active calls of the source: *; ? = inconclusive; / = no result given; + = active, no number.
SMILES,Runt-SMMHC FRET,RanGTP-Impb inh,Runt-CBFb FRET,CaV13 ICDI inh,LANA-H2B inh,HDAC3 inhib
CCOc1cc(C2C(C#N)=C(N)OC(C)=C2C(C)=O)cc(Br)c1O (stereo not given),1.4,19.2*,1.0,-4.1,16.7,-2.7
CCc1cccc(NC(=O)CN(C)S(=O)(=O)c2cccc3cccnc23)c1,0.4,2.4,-1.6,-2.3,-2.4,0.3
CC(/C=C\C=C\c1ccccc1)=N\NC(=O)c1cncc(Br)c1,-2.1,?,-1.0,-5.8,76.6*,-1.6
C[C@@H]1NC(=O)c2cc([N+](=O)[O-])cc(I)c2NCC[C@@H](C(N)=O)NC(=O)[C@H](CC(N)=O)NC1=O,-0.5,/,-1.7,/,18.4*,14.4
COc1cccc(NC(=O)CN(C)C(=O)C23CC4CC(CC(Cl)(C4)C2)C3)c1,/,/,/,-3.1,42.4*,3.7
COc1ccc(CNC(=O)c2ccc(Br)cc2)cc1,1.7,7.7,0.8,2.5,3.5,-7.1
Clc1ccc(C2=CC(c3ccco3)n3ncnc3N2)cc1 (stereo not given),-77.6,-82.9,/,-24.1,6.6,-8.3
Cc1ccc(S(=O)(=O)n2c([N+](=O)[O-])cnc2C)cc1C,1.5,2.7,-2.1,-3.6,12.4*,-0.7
CNC(=O)c1ccc(NC(=O)CC2SC(N3CCCC3)=NC2=O)cc1 (stereo not given),/,/,/,-17.1,50.0*,0.0
CCN(CC)c1ccc2c(C)c(Cl)c(=O)oc2c1,91.1*,107.7*,19.7,+,-1.5,-80.6
CCn1cc(C(=O)N(C)c2ccc(OC)cc2)c2cc(OC)c(OC)cc2c1=O,/,0.2,/,-21.0,-0.2,14.9
Cc1cccn2c(=O)c3cc(C(=O)NCCN4CCOCC4)n(C)c3nc12,/,4.1,/,-5.0,2.9,-40.8
Cn1c(=O)[nH]c(=O)c2c1nc(N1CCNCC1)n2Cc1cccc2ccccc12,-2.0,5.0,7.6,-3.8,17.8*,2.6
Nn1cnc2c(c1=O)C1(CCCCC1)Cc1ccccc1-2,-4.0,26.0*,-2.2,-19.1,-3.0,-8.2
COc1ccc(OC)c(NC(=O)C(CCS(C)(=O)=O)NC(C)=O)c1 (stereo not given),-2.6,2.4,2.8,/,-2.3,0.1
O=S(=O)(c1ccc2c(c1)CCCC2)N1CCNCC1,/,/,/,-5.4,2.9,0.2
Clc1ccc(-c2cn3nc4c(nc3n2)CCCC4)cc1,57.2,69.9*,12.3,18.2,1.4,0.0
COc1ccc(C2CC(c3cccs3)=NN2c2nc(-c3ccccc3)cs2)cc1OC (stereo not given),-6.7,56.3*,10.7,-7.9,1.6,2.4
C=CCc1cc(/C=C/c2nc(O)c([N+](=O)[O-])c(=O)[nH]2)cc(OC)c1O,80.5*,34.5*,37.5,-12.5,-3.0,2.7
O=C(N/N=C/c1sc(=O)[nH]c1-[n+]1ccc2ccccc2c1)c1ccccc1[O-],/,24.1*,/,-5.8,-0.1,5.9
O=C(CCn1cccn1)Nc1ccc2c(c1)OCO2,/,2.8,/,-16.4,14.9*,-3.6
CCCCC1OC23CCCCC2C(C#N)(C#N)C1(C#N)C(=N)O3 (stereo not given),81.1,52.6*,24.1,-6.0,5.9,-7.1
C=CCNc1nc(N2CCCCC2)c(C#N)c2c1CN(Cc1ccccc1)CC2,0.4,51.8*,10.0,/,5.2,-9.4
O=C(CCCN1C(=O)/C(=C\c2cccc(Br)c2)SC1=S)Nc1cccnc1,-1.6,2.4,-1.0,-6.5,18.6*,-6.2
CCOC(=O)CSC1=NC(=O)/C(=C/c2ccc(OC)cc2)S1,10.4,5.6,6.6,/,3.9,79.8*
SMILES,Runt-SMMHC FRET,RanGTP-Impb inh,Runt-CBFb FRET,CaV13 ICDI inh,LANA-H2B inh,HDAC3 inhib
CC(C)(C)C(=O)N1CCN(c2ncccc2C(F)(F)F)CC1,-4.2,3.5,0.1,-1.9,0.4,-13.9
O=C(NCc1ccco1)c1cc2ccccc2o1,1.8,-1.1,-2.8,/,-1.3,0.7
CCOC(=O)c1c(NC(=S)NCCc2ccccc2)sc2c1CC(C(C)C)OC2 (stereo not given),1.7,-1.3,9.8,-5.9,0.8,5.9
COc1ccc(S(=O)(=O)N(C)C[C@H]2Oc3c(NC(=O)C4CC4)cccc3C(=O)N([C@H](C)CO)C[C@@H]2C)cc1,/,/,/,-6.1,0.7,0.4
COC(=O)c1cc2c(-c3ccccc3)c(C)c3ccccn3c-2c1C(=O)OC,8.9,27.1*,9.2,/,-9.1,-5.7
Cc1ccc(/C=C2\CCC3=C2OC(N)=C(C#N)C3c2ccc(C)cc2)cc1 (stereo not given),-74.1,-81.2,-31.4,/,-3.5,3.9
CC(C)(C)c1ccc(SCCc2cccnc2)cc1,1.9,-6.1,-5.1,-20.9,14.2*,2.1
O=C(C[n+]1ccccc1)N/N=C/c1cc(Br)cc(Br)c1O,/,-2.9,/,/,-3.6,4.3
COc1ccc(C(=O)OCC(=O)NCc2ccco2)cc1S(=O)(=O)N1CCN(c2cccc(Cl)c2)CC1,-0.7,3.5,-3.1,/,-5.6,4.2
N=c1c2c(ncn1Cc1ccco1)Oc1ccc3ccccc3c1C2c1ccccc1 (stereo not given),-1.3,-0.9,-1.3,-4.1,-9.8,1.7
Fc1ccc(C2CC(c3cccs3)=NN2c2ccccc2)cc1 (stereo not given),78.7*,0.8,25.0,-6.0,/,/
Nc1nc(=S)c2[nH]c(=S)[nH]c2[nH]1,/,/,/,-5.6,/,/
COc1ccc(OCc2nnc(SCC(=O)Nc3ccc(C)cc3)o2)cc1,/,4.6,/,-2.7,-0.2,-9.0
COc1ccccc1NS(=O)(=O)c1cccc(C(=O)N/N=C(\C)c2ccncc2)c1,/,/,/,-2.9,/,/
CCc1cccc(C)c1NC(=S)N(CCN(C)C)Cc1cccs1,1.6,53.8*,1.5,-6.9,0.6,2.2
Cc1occc1C(=O)NNC(=S)Nc1ccccc1C(F)(F)F,2.4,7.3,1.8,-4.7,1.3,-8.9
Cn1nc(-c2ccccc2)c2nc3ccccc3nc21,-145.7,-17.4,-155.7,/,95.4*,5.2
Cn1cccc1/C=C(/C#N)C(N)=S,23.5,-0.7,10.1,-15.9,/,/
Nc1cc(OC(=O)c2c(F)cccc2Cl)nn1S(=O)(=O)c1ccccc1,/,3.5,/,-10.5,0.1,-1.0
O=C(O)c1ccc2oc(=O)c(S(=O)(=O)c3ccc(F)cc3)cc2c1,/,1.4,/,-5.2,-0.3,10.2
O=C(CCc1nnc(CCc2ccccc2)o1)N1CCCC1c1nccs1 (stereo not given),1.9,-1.8,0.4,-2.9,1.5,-0.1
